In PubChem BioAssay one finds potentiation and outcome data, which are given here for 40 molecules.

Calls of active or inactive are those of the source.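 The calls were made as follows, unless noted: active = current rise at least 3 SD above the untreated control mean in each of two repeat wells; inactive = the rest.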

For the first test, the target named is Potassium voltage-gated channel subfamily KQT member 2 (Rattus norvegicus) (UniProt O88943). The test is described as follows: KCNQ2 thallium flux enhancement – KCNQ2-CHO-K1 cells, selectivity assay for KCNQ1 potentiator project (AID 493009;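 active = mean duplicate potentiation above the buffer control mean plus 5 SD of buffer wells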;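 also: assay conditions were tuned for KCNQ1 rather than KCNQ2 modulators; signal is max minus min fluorescence divided by baseline after thallium stimulus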). The note with it: FluxOR thallium flux fluorescence, at 10 µM; stronger effect = higher value, scaled: buffer 0, activator control 100.
Potassium voltage-gated channel subfamily KQT member 2 (Rattus norvegicus), sequence (O88943 whole entry, looked up): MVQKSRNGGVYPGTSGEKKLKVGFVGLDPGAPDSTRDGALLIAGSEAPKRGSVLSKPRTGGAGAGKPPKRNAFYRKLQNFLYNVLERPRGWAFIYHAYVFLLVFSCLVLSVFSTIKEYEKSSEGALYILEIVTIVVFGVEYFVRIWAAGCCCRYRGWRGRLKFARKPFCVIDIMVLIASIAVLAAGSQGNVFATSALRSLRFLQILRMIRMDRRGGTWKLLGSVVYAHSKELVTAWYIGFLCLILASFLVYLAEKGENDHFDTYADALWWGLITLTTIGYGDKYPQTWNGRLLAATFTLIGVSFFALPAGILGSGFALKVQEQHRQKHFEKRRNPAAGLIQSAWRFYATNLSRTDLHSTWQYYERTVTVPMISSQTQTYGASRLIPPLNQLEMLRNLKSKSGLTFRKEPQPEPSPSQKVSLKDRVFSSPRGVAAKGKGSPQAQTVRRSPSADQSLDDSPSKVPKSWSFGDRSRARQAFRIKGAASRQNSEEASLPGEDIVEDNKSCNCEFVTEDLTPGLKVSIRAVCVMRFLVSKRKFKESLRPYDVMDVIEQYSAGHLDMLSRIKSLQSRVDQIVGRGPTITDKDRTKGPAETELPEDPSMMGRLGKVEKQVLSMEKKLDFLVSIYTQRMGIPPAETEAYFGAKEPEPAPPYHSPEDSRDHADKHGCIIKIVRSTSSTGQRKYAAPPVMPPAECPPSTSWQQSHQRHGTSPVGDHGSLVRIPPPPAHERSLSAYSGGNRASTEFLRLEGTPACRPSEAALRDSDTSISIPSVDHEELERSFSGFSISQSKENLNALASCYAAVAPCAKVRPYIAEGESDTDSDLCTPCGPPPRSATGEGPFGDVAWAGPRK
For `COCCCn1c(=S)[nH]c2sc3c(c2c1=O)CCCC3`, the potentiation is 346% (active).
Still for that read-out and setting: for `O=c1c2cc(Cl)ccc2nc(-c2ccccc2)n1O` the value was 269% (active); for `O=C(N/N=C/c1ccc(Sc2ccccn2)o1)c1cc2ccccc2cc1O`, 277% (active).
Turning to `CNC(=O)c1cc(-c2ccc(Cl)cc2)n(-c2ccccc2)n1`, the outcome was inactive.
Same read-out and setting: then `COc1ccc(CN2C(=O)C(O)(CC(=O)c3ccc4c(c3)OCO4)c3ccccc32)cc1OC` (stereo not given), with “inactive”; and `COc1cc(Br)cc(/C=N/c2ncn[nH]2)c1O`, with “inactive”; and `CCCCOc1ccc(C(=O)Oc2ccc(C)nc2)cc1`, with “inactive”.
Still for that read-out and setting: then `COc1ccc(NC(=O)[C@@H]2CC=C[C@@H]3CCN(C4CCCCC4)C(=O)[C@@H]32)cc1`, with “inactive”.
Turning to `CCOc1ccc2nc(/N=C/c3c(C)[nH]n(-c4ccccc4)c3=O)sc2c1`, the potentiation is 661% (active).
Regarding `CC(=O)/C=C1/C(=O)Nc2ccccc21`, the potentiation was 188% (active).
On the same count and under the same terms, for `S=c1[nH]nc(-c2ccc(Cl)cc2Cl)n1-c1ccc(Cl)cc1` the value was 167% (active); for `Cc1ccc(O)c(C(=O)CC(=O)c2ccccc2Cl)c1`, 144% (active).
`Nc1nc(-c2ccccc2)c(N=Nc2ccccc2Cl)s1`: the potentiation was 416% (active).
For `CCOc1ccc(S(=O)(=O)Nc2cc(OC)ccc2OC)cc1`, the result was inactive.
Same read-out and setting: then `COc1ccc(CN2C(=O)C(C)S/C2=N/N=C/c2ccco2)cc1` (stereo not given), with “inactive”; and `CCN(C(=O)COC(=O)C(Cc1ccccc1)N1C(=O)c2ccccc2C1=O)C1CCS(=O)(=O)C1` (stereo not given), with “inactive”.
With `CCOC(=O)c1nnn(CC(=O)Nc2cc(Cl)ccc2C)c1C(=O)OCC`, the result was inactive.
Same read-out and setting: then `O=C(CCC(=O)N1CCOc2ccc(Cl)cc21)NCCCN1CCN(c2ccccc2F)CC1`, with “inactive”.
On the same count and under the same terms, then `O=C(N/N=C/c1cccnc1)c1ccco1`, with “inactive”.
The same measure, in the same setting: for `COc1cccc(C(=O)COc2ccc(NC(=O)c3ccccc3)cc2)c1` the value was “inactive”.
For `O=C(/C=C/c1ccccc1)C1C(=O)c2ccccc2C1=O`, the potentiation is 146% (active).
For `Oc1c(Cl)cc(Cl)cc1C=Nc1ccc2c(c1)OCCO2`, the result was inactive.
Still for that read-out and setting: then `Cc1c(N=Cc2cc(Br)cc(Br)c2O)cccc1C(=O)O`, with “inactive”.
Take `Cc1ccc(-c2nc3c(Cl)cc(Cl)cc3c(=O)n2O)cc1`: the potentiation was 820% (active).
Take `Cc1ccccc1C([O-])=Nc1ccc[n+](-c2nc3ccccc3nc2NS(=O)(=O)c2ccccc2)c1`: the outcome was inactive.
The same measure, in the same setting: then `Cc1ccnc(NC(=O)CNC(=O)c2ccc3c(c2)OCO3)c1`, with “inactive”.
On to `O=C(NC(=S)N1CCc2ccccc21)c1ccccc1Cl`, for which the potentiation was 416% (active).
On the same count and under the same terms, for `N=C1S/C(=C\c2ccco2)C(=O)N1c1nccs1` the value was 186% (active).
Consider `Cc1ccc(-c2ccnc(=S)[nH]2)cc1`, for which the outcome was inactive.
`Cc1cccc(NC(=O)c2ccc(COc3ccccc3[N+](=O)[O-])o2)n1`: the result was inactive.
On the same count and under the same terms, for `CCOc1ccc(NC(=O)Cn2sc3nc(C)cc(C)c3c2=O)cc1` the value was “inactive”.
For the molecule `Cc1ccccc1C(=O)NNC(=O)C(=O)Nc1cccc(Cl)c1C`, the potentiation was 406% (active).
As for `O=C(NCc1ccccc1)c1onc(CSc2ccc(F)cc2)c1C(=O)NCCCN1CCOCC1`, the outcome was inactive.
The same measure, in the same setting: then `CN1CCN(c2ccccc2NC(=S)NC(=O)c2cc3ccccc3o2)CC1`, with “inactive”; and `O=C1/C(=C/c2cccc(F)c2)SC(=S)N1NS(=O)(=O)c1ccccc1`, with “inactive”.
Take `O=C(NN=C1CCCC1)c1n[nH]c2c1CCC2`: the potentiation is 178% (active).
As to `CCOC(=O)c1c(NC(=S)NCC2CCCO2)sc(C)c1C` (stereo not given), the outcome was inactive.
Consider `CC1CC(C)CN(Cc2nc(N)nc(Nc3ccc4ccccc4c3)n2)C1` (stereo not given), for which the potentiation was 165% (active).
Regarding `O=C1CCC(C(=O)N2CCSCC2)CN1Cc1cccc(C(F)(F)F)c1` (stereo not given), the result was inactive.
Same read-out and setting: then `CC(=O)Nc1cccc(/C(C)=N/NC(=O)c2ccc(Cl)cc2Cl)c1`, with “inactive”.

The target of a further test is Potassium voltage-gated channel subfamily KQT member 1 (Homo sapiens) (UniProt P51787). The test is described as follows: KCNQ1 activators by electrophysiology – IonWorks patch clamp, KCNQ1-CHO cells, orthogonal assay for KCNQ1 potentiator project, confirmation (AID 493184). The note with it: automated patch clamp current, at 10 µM; stronger effect = higher value. Put shortly: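 Material: KCNQ1-expressing CHO cells; doses: 10 µM final, single point; probe or stimulus: voltage step from -90 mV holding to +40 mV, 2,000 ms; signal: automated voltage clamp, amphotericin B perforated patch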
Potassium voltage-gated channel subfamily KQT member 1 (Homo sapiens), sequence (P51787 whole entry, looked up): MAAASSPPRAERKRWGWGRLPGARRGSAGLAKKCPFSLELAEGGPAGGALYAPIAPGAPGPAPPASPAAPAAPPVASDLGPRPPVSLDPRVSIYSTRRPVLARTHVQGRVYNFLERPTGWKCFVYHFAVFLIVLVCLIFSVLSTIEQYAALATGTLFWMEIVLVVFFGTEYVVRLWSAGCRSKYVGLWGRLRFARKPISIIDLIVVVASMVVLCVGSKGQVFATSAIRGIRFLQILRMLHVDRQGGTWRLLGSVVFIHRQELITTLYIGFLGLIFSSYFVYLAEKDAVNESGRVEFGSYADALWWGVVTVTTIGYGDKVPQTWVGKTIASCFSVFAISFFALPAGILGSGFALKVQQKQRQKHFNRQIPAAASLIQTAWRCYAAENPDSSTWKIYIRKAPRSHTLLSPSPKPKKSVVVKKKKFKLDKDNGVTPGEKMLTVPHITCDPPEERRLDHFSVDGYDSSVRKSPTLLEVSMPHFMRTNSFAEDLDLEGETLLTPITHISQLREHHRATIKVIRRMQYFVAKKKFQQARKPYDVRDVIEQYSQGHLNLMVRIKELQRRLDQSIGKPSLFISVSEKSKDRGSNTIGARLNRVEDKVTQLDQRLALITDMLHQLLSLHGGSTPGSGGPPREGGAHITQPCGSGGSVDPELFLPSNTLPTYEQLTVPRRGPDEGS
Consider `COCCCn1c(=S)[nH]c2sc3c(c2c1=O)CCCC3`, for which the result was inactive.
On to `O=c1c2cc(Cl)ccc2nc(-c2ccccc2)n1O`, for which the outcome was inactive.
On the same count and under the same terms, for `O=C(N/N=C/c1ccc(Sc2ccccn2)o1)c1cc2ccccc2cc1O` the value was “inactive”.
Still for that read-out and setting: then `CNC(=O)c1cc(-c2ccc(Cl)cc2)n(-c2ccccc2)n1`, with “inactive”; and `COc1ccc(CN2C(=O)C(O)(CC(=O)c3ccc4c(c3)OCO4)c3ccccc32)cc1OC` (stereo not given), with “inactive”.
The same measure, in the same setting: then `COc1cc(Br)cc(/C=N/c2ncn[nH]2)c1O`, with “inactive”.
As to `CCCCOc1ccc(C(=O)Oc2ccc(C)nc2)cc1`, the result was inactive.
Consider `COc1ccc(NC(=O)[C@@H]2CC=C[C@@H]3CCN(C4CCCCC4)C(=O)[C@@H]32)cc1`, for which the outcome was inactive.
The same measure, in the same setting: then `CCOc1ccc2nc(/N=C/c3c(C)[nH]n(-c4ccccc4)c3=O)sc2c1`, with “inactive”.
Same read-out and setting: for `CC(=O)/C=C1/C(=O)Nc2ccccc21` the value was “inactive”.
Still for that read-out and setting: then `S=c1[nH]nc(-c2ccc(Cl)cc2Cl)n1-c1ccc(Cl)cc1`, with “inactive”; and `Cc1ccc(O)c(C(=O)CC(=O)c2ccccc2Cl)c1`, with “inactive”; and `Nc1nc(-c2ccccc2)c(N=Nc2ccccc2Cl)s1`, with “inactive”.
In the case of `CCOc1ccc(S(=O)(=O)Nc2cc(OC)ccc2OC)cc1`, the outcome was inactive.
On the same count and under the same terms, for `COc1ccc(CN2C(=O)C(C)S/C2=N/N=C/c2ccco2)cc1` (stereo not given) the value was “inactive”.
Same read-out and setting: for `CCN(C(=O)COC(=O)C(Cc1ccccc1)N1C(=O)c2ccccc2C1=O)C1CCS(=O)(=O)C1` (stereo not given) the value was “inactive”.
Turning to `CCOC(=O)c1nnn(CC(=O)Nc2cc(Cl)ccc2C)c1C(=O)OCC`, the outcome was inactive.
On the same count and under the same terms, then `O=C(CCC(=O)N1CCOc2ccc(Cl)cc21)NCCCN1CCN(c2ccccc2F)CC1`, with “inactive”.
`O=C(N/N=C/c1cccnc1)c1ccco1`: the result was inactive.
On the same count and under the same terms, then `COc1cccc(C(=O)COc2ccc(NC(=O)c3ccccc3)cc2)c1`, with “inactive”; and `O=C(/C=C/c1ccccc1)C1C(=O)c2ccccc2C1=O`, with “inactive”; and `Oc1c(Cl)cc(Cl)cc1C=Nc1ccc2c(c1)OCCO2`, with “inactive”.
The same measure, in the same setting: for `Cc1c(N=Cc2cc(Br)cc(Br)c2O)cccc1C(=O)O` the value was “inactive”; for `Cc1ccc(-c2nc3c(Cl)cc(Cl)cc3c(=O)n2O)cc1`, “inactive”; for `Cc1ccccc1C([O-])=Nc1ccc[n+](-c2nc3ccccc3nc2NS(=O)(=O)c2ccccc2)c1`, “inactive”.
The same measure, in the same setting: then `Cc1ccnc(NC(=O)CNC(=O)c2ccc3c(c2)OCO3)c1`, with “inactive”; and `O=C(NC(=S)N1CCc2ccccc21)c1ccccc1Cl`, with “inactive”.
`N=C1S/C(=C\c2ccco2)C(=O)N1c1nccs1`: the outcome was inactive.
On the same count and under the same terms, then `Cc1ccc(-c2ccnc(=S)[nH]2)cc1`, with “inactive”; and `Cc1cccc(NC(=O)c2ccc(COc3ccccc3[N+](=O)[O-])o2)n1`, with “inactive”.
Same read-out and setting: for `CCOc1ccc(NC(=O)Cn2sc3nc(C)cc(C)c3c2=O)cc1` the value was “inactive”.
Same read-out and setting: then `Cc1ccccc1C(=O)NNC(=O)C(=O)Nc1cccc(Cl)c1C`, with “inactive”.
Turning to `O=C(NCc1ccccc1)c1onc(CSc2ccc(F)cc2)c1C(=O)NCCCN1CCOCC1`, the outcome was inactive.
On the same count and under the same terms, then `CN1CCN(c2ccccc2NC(=S)NC(=O)c2cc3ccccc3o2)CC1`, with “inactive”.
Still for that read-out and setting: for `O=C1/C(=C/c2cccc(F)c2)SC(=S)N1NS(=O)(=O)c1ccccc1` the value was “inactive”; for `O=C(NN=C1CCCC1)c1n[nH]c2c1CCC2`, “inactive”; for `CCOC(=O)c1c(NC(=S)NCC2CCCO2)sc(C)c1C` (stereo not given), “inactive”.
On the same count and under the same terms, for `CC1CC(C)CN(Cc2nc(N)nc(Nc3ccc4ccccc4c3)n2)C1` (stereo not given) the value was “inactive”; for `O=C1CCC(C(=O)N2CCSCC2)CN1Cc1cccc(C(F)(F)F)c1` (stereo not given), “inactive”.
`CC(=O)Nc1cccc(/C(C)=N/NC(=O)c2ccc(Cl)cc2Cl)c1`: the result was inactive.
